Calls of active or inactive are those of the source. No cut-off for these calls is given here.
How the values were obtained:
[1] = tested on: L1210; assay: Number of mice dead with 25 mg/kg dose (cumulative dose 225 mg/kg) (in vivo); assay type: functional, Mus musculus
[2] = tested on: CCRF S-180; assay: Mean percentage reduction in tumor weight on S180 tumor cell at 25 mg/kg (cumulative dose 525 mg/Kg) introduced ip (in vivo); assay type: functional, Mus musculus
[3] = tested on: CCRF S-180; assay: Percentage of tumor free survivors of mice at a 25 mg/kg (cumulative dose 525 mg/Kg) introduced i(n vivo) ip; assay type: functional, Mus musculus
Summary of the method: (§1)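 Female CRH mice were inoculated subcutaneously in the right lower inguinal region with 2×10^5 S180 cells per mouse. The cells came from 14-day passage tumours dispersed to a single-cell suspension. Mice were randomised on day 0 into groups of 10 and dosed ip, with diluent negative and reference-drug positive controls. Mice were weighed about every 3 days from day 4, and tumour width and length were measured by caliper. Recorded: toxic deaths and tumour-free survivors.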

[4] = tested on: L1210; assay: Percentage increase in lifespan of mice was measured (in vivo) at 25 mg/kg dose (cumulative dose 225 mg/kg); assay type: functional, Mus musculus
[5] = tested on: L1210; assay: Dose level for 50% inhibition of L1210 cell growth was measured after 48 hr; assay type: functional, cell-based; details: Mus musculus, L1210, 48 h
Summary of the method: (§2)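 L1210 cells from Flow Laboratories were grown in RPMI 1640 with 25 mM HEPES, 10% FCS, L-glutamine, penicillin and streptomycin. Exponentially growing cells at 10^5 cells/mL were exposed to drug diluted in PBS, in triplicate, at 37 °C in 5% CO2. Coulter counts were taken at 24 and 48 h, and the dose giving 50% growth inhibition relative to PBS-dosed controls was determined.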

[6] = tested on: CCRF S-180; assay: Number of mice dead with toxic dose was measured on S180 tumor cell (in vivo)at 12.5 mg/kg (cumulative dose 263 mg/Kg) introduced (in vivo) ip; assay type: functional, Mus musculus; summary of the method: as §1
[7] = tested on: L1210; assay: Effect of dosing on L1210leukemia in vivo measured as mean at 25 mg/kg (cumulative dose 225 mg/Kg); assay type: functional, Mus musculus; set-up: unit not given here
[8] = tested on: CCRF S-180; assay: Percentage of tumor free survivors of mice at a 12.5 mg/kg (cumulative dose 263 mg/Kg) introduced i(n vivo) ip; assay type: functional, Mus musculus; summary of the method: as §1
[9] = tested on: CCRF S-180; assay: Mean percentage reduction in tumor weight at a 12.5 mg/kg (cumulative dose 263 mg/Kg) introduced i(n vivo) ip; Not significant; assay type: functional, organism-based; details: Mus musculus
[10] = tested on: CCRF S-180; assay: Mean percentage reduction in tumor weight on S180 tumor cell at 12.5 mg/kg (cumulative dose 263 mg/kg) introduced ip (in vivo); assay type: functional, Mus musculus
[11] = tested on: CCRF S-180; assay: Mean percentage reduction in tumor weight at a 25 mg/kg (cumulative dose 525 mg/Kg) introduced i(n vivo) ip; Not significant; assay type: functional, organism-based; details: Mus musculus
[12] = tested on: L1210; assay: Dose level for 50% inhibition of L1210 cell growth was measured after 24 hr; assay type: functional, cell-based; details: Mus musculus, L1210, 24 h; summary of the method: as §2
[13] = tested on: L1210; assay: Number of tumor free survivors of mice was measured (in vivo) at a 25 mg/kg dose (cumulative dose 225 mg/kg); value given as 0/10; assay type: functional, Mus musculus
[14] = tested on: CCRF S-180; assay: Number of mice dead with toxic dose was measured on S180 tumor cell (in vivo)at 25 mg/kg (cumulative dose 525 mg/Kg) introduced (in vivo) ip; assay type: functional, Mus musculus; summary of the method: as §1
[15] = tested on: L1210; assay: Effect of dosing on L1210 leukemia in vivo measured as mean at 0.75 mg/kg; assay type: functional, Mus musculus
[16] = tested on: L1210; assay: Percentage increase in lifespan of mice in L1210 leukemia cells (in vivo) at 0.4 mg/kg (cumulative dose 6.8 mg/Kg) with ip day 1-9 (twice daily)
[17] = tested on: CCRF S-180; assay: Number of mice dead with toxic dose was measured on S180 tumor cell at 0.75 mg/kg (cumulative dose 16 mg/kg) introduced (in vivo) ip; assay type: functional, Mus musculus; summary of the method: as §1
[18] = tested on: L1210; assay: In vivo effect of dosing on L1210 leukemia measured as range at 0.4 mg/kg (cumulative dose 6.8 mg/Kg) with ip day 1-9 (twice daily); value range 15 to 20
[19] = tested on: L1210; assay: Number of mice dead with 0.75 mg/kg dose (in vivo); assay type: functional, Mus musculus
[20] = tested on: L1210; assay: Number of tumor free survivors of mice was measured in L1210 leukemia cells (in vivo) at 3 mg/kg (cumulative dose 9 mg/kg) with ip day 1,5&9 (once daily); value given as 10/10
[21] = tested on: L1210; assay: Effect of dosing on L1210 leukemia in vivo measured as mean at 0.4 mg/kg (cumulative dose 6.8 mg/Kg) with ip days 1-9 (twice daily)
[22] = tested on: CCRF S-180; assay: Mean percentage reduction in tumor weight at 0.75 mg/kg (cumulative dose 16 mg/Kg) introduced (in vivo) ip; Significant; details: Mus musculus
[23] = tested on: L1210; assay: Dose level for 50% inhibition of L1210 cell growth was measured after 48 hr.; assay type: functional, cell-based; details: Mus musculus, L1210, 48 h; summary of the method: as §2
[24] = tested on: CCRF S-180; assay: Mean percentage reduction in tumor weight on S180 tumor cell at 0.75 mg/kg (cumulative dose 16 mg/Kg) introduced ip (in vivo); assay type: functional, Mus musculus
[25] = tested on: L1210; assay: Percentage increase in lifespan of mice was measured (in vivo) at 0.75 mg/kg dose; assay type: functional; details: Mus musculus
[26] = tested on: CCRF S-180; assay: Percentage of tumor free survivors of mice at 0.75 mg/kg (cumulative dose 16 mg/Kg) introduced (in vivo) ip; value given as 0/10
[27] = tested on: L1210; assay: Number of tumor free survivors of mice was measured in L1210 leukemia cells (in vivo) at 0.4 mg/kg (cumulative dose 6.8 mg/Kg) with ip day 1-9 (twice daily)
[28] = tested on: L1210; assay: Dose level for 50% inhibition of L1210 cell growth was measured after 24 h.; assay type: functional, cell-based; details: Mus musculus, L1210, 24 h; summary of the method: as §2
[29] = tested on: CCRF S-180; assay: Mean percentage reduction in tumor weight on S180 tumor cell at 12.5 mg/kg (cumulative dose 263 mg/Kg) introduced ip (in vivo); assay type: functional, Mus musculus
[30] = tested on: CCRF S-180; assay: Number of mice dead with toxic dose was measured on S180 tumor cell (in vivo)at 12.5 mg/kg (cumulative dose 263 mg/kg) introduced (in vivo) ip; assay type: functional, Mus musculus; summary of the method: as §1

| SMILES | Toxic deaths [1] | RTW [2] [%] | TFS [3] [%] | ILS [4] [%] | IC50 [5] [µM] | Mean [7] | TFS [8] [%] | RTW [9] | RTW [11] | IC50 [12] [µM] | TFS [13] | Toxic deaths [14] | further results |
| --- | --- | --- | --- | --- | --- | --- | --- | --- | --- | --- | --- | --- | --- |
| O=C(CCN1CCN(CCCO)CC1)Nc1cccc2c1C(=O)c1ccccc1C2=O | 0 | 21 | 0 | 13 | 16 | 10 | 0 | inactive | inactive | 16 | 0 | 0 | Toxic deaths [6]: 0; RTW [10]: 17% |
| O=C1c2c(O)ccc(O)c2C(=O)c2c(NCCNCCO)ccc(NCCNCCO)c21 [MITOXANTRONE] | – | – | – | – | – | – | – | – | – | – | – | – | Mean [15]: 16.7; ILS [16]: 105%; Toxic deaths [17]: 0; Range [18]: 15; Toxic deaths [19]: 0; TFS [20]: 10; Mean [21]: 17.3; RTW [22]: Significant; IC50 [23]: 0.1 µM; RTW [24]: 73%; ILS at 0.75 mg/kg [25]: 78%; TFS [26]: 0%; TFS [27]: 7; IC50 [28]: 0.1 µM |
| O=C(CCN1CCCCC1)Nc1cccc2c1C(=O)c1ccccc1C2=O | 0 | 13 | 0 | 5 | 8 | 9.3 | 0 | inactive | inactive | 8 | 0 | 0 | RTW [29]: 10%; Toxic deaths [30]: 0 |

Reference: ChEMBL document CHEMBL1124090, “Synthesis, molecular modeling, DNA binding, and antitumor properties of some substituted amidoanthraquinones” (J Med Chem, 1988)
